According to ChEMBL document CHEMBL2150901, “Synthesis and biological activity of tricyclic cycloalkylimidazo-, pyrimido- and diazepinopurinediones” (Eur J Med Chem, 2011):
The source made the active and inactive calls. The calls are words filed in the database; no cut-off is given here.

Experiments:
Adenosine receptor A1 [1] = target: T1, Adenosine receptor A1 (Rattus norvegicus, UniProt P25099); test: Displacement of [3H]CCPA from adenosine A1 receptor in rat brain cortical membrane; format: cell membranes
T1 sequence (P25099 whole entry): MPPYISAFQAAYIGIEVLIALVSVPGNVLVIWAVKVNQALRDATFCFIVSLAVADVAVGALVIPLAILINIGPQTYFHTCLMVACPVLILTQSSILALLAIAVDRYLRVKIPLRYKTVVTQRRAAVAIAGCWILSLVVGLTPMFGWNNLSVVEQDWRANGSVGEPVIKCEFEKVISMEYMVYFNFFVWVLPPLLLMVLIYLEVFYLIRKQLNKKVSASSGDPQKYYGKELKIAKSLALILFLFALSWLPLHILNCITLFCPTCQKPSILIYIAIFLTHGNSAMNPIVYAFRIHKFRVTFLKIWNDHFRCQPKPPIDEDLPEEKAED

Mus musculus [2] = test: Anticonvulsant activity in F1 albino mouse assessed as protection against subcutaneous pentylenetetrazole-induced seizures at 300 mg/kg, ip after 0.25 hrs; format: functional, organism-based; parameters: dose 300 mg/kg
Outline: (§1)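 Male albino F-1 mice (18–25 g), groups of 1–5 (rotorod 2–8). Compound given ip as a suspension in 0.5% methylcellulose at 30, 100 and 300 mg/kg. Seizures by maximal electroshock or subcutaneous pentylenetetrazole; neurotoxicity by rotorod. Read at 0.5 and 4 h, with some at 0.25, 1 and 2 h. Value is the minimum active dose, with protected (or toxic)/tested animals.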

Mus musculus [3] = test: Anticonvulsant activity in F1 albino mouse assessed as protection against subcutaneous pentylenetetrazole-induced seizures at 300 mg/kg, ip after 4 hrs; format: functional, organism-based; parameters: dose 300 mg/kg; outline: as §1
[4] = target: T2, Adenosine receptor A2b (Homo sapiens) (UniProt P29275); test: Displacement of [3H]PSB-603 from human recombinant adenosine A2B receptor expressed in CHO cells at 10 uM; format: cell-based
T2 sequence (whole entry): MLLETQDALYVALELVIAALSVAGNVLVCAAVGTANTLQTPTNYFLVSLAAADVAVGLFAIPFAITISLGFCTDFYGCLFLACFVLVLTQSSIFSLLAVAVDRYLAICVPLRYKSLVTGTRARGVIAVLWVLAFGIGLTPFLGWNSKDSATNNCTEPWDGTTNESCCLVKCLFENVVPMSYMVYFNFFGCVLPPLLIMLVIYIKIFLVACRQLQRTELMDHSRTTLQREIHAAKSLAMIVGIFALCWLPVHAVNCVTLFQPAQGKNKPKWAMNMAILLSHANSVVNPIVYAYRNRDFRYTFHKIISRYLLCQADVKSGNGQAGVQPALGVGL
Outline: (§2)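 CHO cell membranes expressing the human receptor. Radioligands: A1 [3H]CCPA; A2B [3H]ZM241385 or [3H]PSB-603; A3 [3H]PSB-11. […] Potent compounds run at 6–7 concentrations spanning 3 orders of magnitude; Ki ± SEM.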

Mus musculus [5] = test: Neurotoxicity in F1 albino mouse assessed as minimal motor impairment at 300 mg/kg, ip after 1 hr by rotorod test; format: toxicity, organism-based; parameters: dose 300 mg/kg, route intraperitoneal; conditions: in vivo; outline: as §1
[6] = target: T3, Adenosine receptor A1 (Rattus norvegicus) (UniProt P25099); test: Displacement of [3H]CCPA from adenosine A1 receptor in rat brain cortical membrane at 25 uM; format: cell membranes
T3 sequence (whole entry): T1 sequence (P25099 whole entry)

Adenosine receptor A2a [7] = target: Adenosine receptor A2a (Rattus norvegicus, UniProt P30543); test: Displacement of [3H]MSX-2 from adenosine A2A receptor in rat brain striatal membrane; format: cell membranes
Mus musculus [8] = test: Anticonvulsant activity in F1 albino mouse assessed as protection against maximal electroshock-induced seizures at 300 mg/kg, ip after 1 hr; format: functional, organism-based; parameters: dose 300 mg/kg; outline: as §1
Mus musculus [9] = test: Anticonvulsant activity in F1 albino mouse assessed as protection against maximal electroshock-induced seizures at 300 mg/kg, ip after 0.5 hrs; format: functional, organism-based; parameters: dose 300 mg/kg; outline: as §1
Mus musculus [10] = test: Neurotoxicity in F1 albino mouse assessed as minimal motor impairment at 300 mg/kg, ip after 0.25 hrs by rotorod test; format: toxicity, organism-based; parameters: dose 300 mg/kg, route intraperitoneal; conditions: in vivo; outline: as §1
Mus musculus [11] = test: Anticonvulsant activity in F1 albino mouse assessed as protection against subcutaneous pentylenetetrazole-induced seizures at 300 mg/kg, ip after 1 hr; format: functional, organism-based; parameters: dose 300 mg/kg; outline: as §1
[12] = target: T4, Adenosine receptor A3 (Homo sapiens) (UniProt P0DMS8); test: Displacement of [3H]PSB-11 from human recombinant adenosine A3 receptor expressed in CHO cells at 10 uM; format: cell-based; outline: as §2
T4 sequence (whole entry): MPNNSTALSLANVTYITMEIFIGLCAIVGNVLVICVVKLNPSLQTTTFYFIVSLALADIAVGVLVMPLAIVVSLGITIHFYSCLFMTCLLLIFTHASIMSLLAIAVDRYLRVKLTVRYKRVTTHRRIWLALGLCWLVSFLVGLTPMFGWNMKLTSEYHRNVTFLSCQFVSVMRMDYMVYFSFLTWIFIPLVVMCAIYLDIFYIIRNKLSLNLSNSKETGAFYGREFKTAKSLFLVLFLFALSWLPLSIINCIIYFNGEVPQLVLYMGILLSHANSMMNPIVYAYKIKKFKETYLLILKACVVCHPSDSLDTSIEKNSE

CHO = test: Selectivity ratio of Ki for human recombinant adenosine A2A receptor expressed in CHO cells to Ki for adenosine A2A receptor in rat brain striatal membrane; format: cell-based
Outline: (§3)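 Ki ratios from radioligand competition binding. Rat A1 used brain cortical membranes and rat A2A used brain striatal membranes. Human A1 and A2A used membranes of CHO cells expressing the receptors. A1 radioligand [³H]CCPA; A2A radioligand [³H]MSX-2. Potent compounds were tested at 6–7 concentrations spanning 3 orders of magnitude.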

[13] = target: T5, Adenosine receptor A1 (Homo sapiens) (UniProt P30542); test: Displacement of [3H]CCPA from human recombinant adenosine A1 receptor expressed in CHO cells at 10 uM; format: cell-based; outline: as §2
T5 sequence (whole entry): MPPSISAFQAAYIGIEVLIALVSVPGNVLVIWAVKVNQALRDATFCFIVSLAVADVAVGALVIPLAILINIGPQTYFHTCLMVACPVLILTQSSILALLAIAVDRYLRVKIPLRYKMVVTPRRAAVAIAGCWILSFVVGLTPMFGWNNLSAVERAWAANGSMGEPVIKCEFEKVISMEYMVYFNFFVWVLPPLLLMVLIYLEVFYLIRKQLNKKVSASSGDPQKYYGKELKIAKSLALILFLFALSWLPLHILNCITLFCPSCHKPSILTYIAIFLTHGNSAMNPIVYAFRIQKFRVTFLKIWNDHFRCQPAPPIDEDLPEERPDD

Mus musculus [14] = test: Anticonvulsant activity in F1 albino mouse assessed as protection against subcutaneous pentylenetetrazole-induced seizures at 300 mg/kg, ip after 0.5 hrs; format: functional, organism-based; parameters: dose 300 mg/kg; outline: as §1
Mus musculus [15] = test: Anticonvulsant activity in F1 albino mouse assessed as protection against maximal electroshock-induced seizures at 300 mg/kg, ip after 4 hrs; format: functional, organism-based; parameters: dose 300 mg/kg; outline: as §1
Mus musculus [16] = test: Neurotoxicity in F1 albino mouse assessed as minimal motor impairment at 300 mg/kg, ip after 0.5 hrs by rotorod test; format: toxicity, organism-based; parameters: dose 300 mg/kg, route intraperitoneal; conditions: in vivo; outline: as §1
Adenosine receptor A2a [17] = target: Adenosine receptor A2a (Homo sapiens, UniProt P29274); test: Displacement of [3H]MSX-2 from human recombinant adenosine A2A receptor expressed in CHO cells; format: cell-based
Adenosine receptor A2b [18] = target: T6, Adenosine receptor A2b (Homo sapiens, UniProt P29275); test: Displacement of [3H]PSB-603 from human recombinant adenosine A2B receptor expressed in CHO cells; format: cell-based; outline: as §2
T6 sequence (P29275 whole entry): T2 sequence (whole entry)

Mus musculus [19] = test: Anticonvulsant activity in F1 albino mouse assessed as protection against maximal electroshock-induced seizures at 300 mg/kg, ip after 0.25 hrs; format: functional, organism-based; parameters: dose 300 mg/kg; outline: as §1
Rattus norvegicus = organism: Rattus norvegicus; test: Selectivity ratio of Ki for adenosine A1 receptor in rat brain cortical membrane to Ki for adenosine A2A receptor in rat brain striatal membrane; format: cell membranes; outline: as §3
Adenosine receptor A1 [20] = target: T7, Adenosine receptor A1 (Homo sapiens, UniProt P30542); test: Displacement of [3H]CCPA from human recombinant adenosine A1 receptor expressed in CHO cells; format: cell-based
T7 sequence (P30542 whole entry): T5 sequence (whole entry)

Adenosine receptor A3 = target: T8, Adenosine receptor A3 (Homo sapiens, UniProt P0DMS8); test: Displacement of [3H]PSB-11 from human recombinant adenosine A3 receptor expressed in CHO cells; format: cell-based
T8 sequence (P0DMS8 whole entry): T4 sequence (whole entry)

Mus musculus [21] = test: Neurotoxicity in F1 albino mouse assessed as minimal motor impairment at 300 mg/kg, ip after 4 hrs by rotorod test; format: toxicity, organism-based; parameters: dose 300 mg/kg, route intraperitoneal; conditions: in vivo; outline: as §1
[22] = target: T2, Adenosine receptor A2b (Homo sapiens); test: Displacement of [3H]ZM241385 from human adenosine A2B receptor expressed in CHO cells at 10 uM; format: cell-based; outline: as §2
Adenosine receptor A2b [23] = target: T6, Adenosine receptor A2b; test: Displacement of [3H]ZM241385 from human adenosine A2B receptor expressed in CHO cells; format: cell-based
Mus musculus [24] = test: Neurotoxicity in F1 albino mouse assessed as minimal motor impairment at 100 mg/kg, ip after 0.5 hrs by rotorod test; format: toxicity, organism-based; parameters: dose 100 mg/kg, route intraperitoneal; conditions: in vivo; outline: as §1

Sequence of Adenosine receptor A2a (Rattus norvegicus, UniProt P30543) (P30543 whole entry): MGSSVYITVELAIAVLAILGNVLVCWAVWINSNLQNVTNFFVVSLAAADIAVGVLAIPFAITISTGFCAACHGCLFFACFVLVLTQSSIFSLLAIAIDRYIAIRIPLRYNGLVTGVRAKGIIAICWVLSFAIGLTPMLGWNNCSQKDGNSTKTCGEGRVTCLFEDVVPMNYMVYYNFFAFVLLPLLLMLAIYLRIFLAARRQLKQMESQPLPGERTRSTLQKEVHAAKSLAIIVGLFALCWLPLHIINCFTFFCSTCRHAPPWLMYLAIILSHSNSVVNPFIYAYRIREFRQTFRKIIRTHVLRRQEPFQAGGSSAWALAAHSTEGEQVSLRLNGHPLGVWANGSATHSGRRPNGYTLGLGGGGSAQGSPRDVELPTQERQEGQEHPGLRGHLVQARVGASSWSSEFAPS
Sequence of Adenosine receptor A2a (Homo sapiens, UniProt P29274) (P29274 whole entry): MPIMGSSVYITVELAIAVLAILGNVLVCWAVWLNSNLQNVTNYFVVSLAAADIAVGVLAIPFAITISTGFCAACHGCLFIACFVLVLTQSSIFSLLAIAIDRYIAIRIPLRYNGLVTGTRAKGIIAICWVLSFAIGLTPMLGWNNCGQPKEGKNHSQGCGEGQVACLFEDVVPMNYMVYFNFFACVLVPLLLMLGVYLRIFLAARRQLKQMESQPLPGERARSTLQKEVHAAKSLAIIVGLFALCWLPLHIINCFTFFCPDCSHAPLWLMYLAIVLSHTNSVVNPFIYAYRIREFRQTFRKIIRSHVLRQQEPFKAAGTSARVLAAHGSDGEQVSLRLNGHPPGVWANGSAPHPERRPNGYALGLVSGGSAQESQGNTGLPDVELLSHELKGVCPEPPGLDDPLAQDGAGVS

Row | Compound | Ki (Adenosine receptor A1 [1]) [µM] | Activity (Mus musculus [2]) | Activity (Mus musculus [3]) | Activity (Mus musculus [5]) | inhibition [6] [%] | Ki (Adenosine receptor A2a [7]) [nM] | Activity (Mus musculus [8]) | Activity (Mus musculus [9]) | Activity (Mus musculus [10]) | Activity (Mus musculus [11]) | inhibition [12] [%] | inhibition [13] [%] | Activity (Mus musculus [14]) | Activity (Mus musculus [15]) | Ki (Adenosine receptor A2a [17]) [nM] | Activity (Mus musculus [19]) | Ratio Ki (Rattus norvegicus) | Ki (Adenosine receptor A1 [20]) [µM] | Ki (Adenosine receptor A3) [µM] | Activity (Mus musculus [21]) | other results
1 | CC(=O)O[C@H]1CC[C@H](N2CCCn3c2nc2c3c(=O)n(C)c(=O)n2C)CC1 | > 10 | inactive | inactive | Non-toxic | 5 | 6200 | inactive | inactive | Non-toxic | inactive | 27 | 5 | inactive | inactive | 21900 | inactive | > 2 | > 10 | > 10 | Non-toxic | inhibition [4]: 0%; Ratio Ki (CHO): 3; Activity (Mus musculus [16]): Non-toxic; Ki (Adenosine receptor A2b [18]): > 10 µM
2 | Cn1c(=O)c2c(nc3n2CCN3C2CCC(O)CC2)n(C)c1=O (mixture of isomers) | > 25 | inactive | inactive | Non-toxic | 4 | 4480 | inactive | inactive | Non-toxic | inactive | 0 | 7 | inactive | inactive | 3270 | inactive | > 6 | > 10 | > 10 | Non-toxic | inhibition [22]: 24%; Activity (Mus musculus [16]): Non-toxic; Ki (Adenosine receptor A2b [23]): > 10 µM
3 | Cn1c(=O)c2c(nc3n2CCCN3C2CCCCC2)n(C)c1=O | ≥ 25 | inactive | inactive | Non-toxic | 39 | 810 | inactive | inactive | Non-toxic | inactive | 12 | 37 | Active | inactive | 1610 | inactive | > 31 | > 10 | > 10 | Non-toxic | inhibition [4]: 0%; Ratio Ki (CHO): 2; Activity (Mus musculus [16]): Non-toxic; Ki (Adenosine receptor A2b [18]): > 10 µM
4 | Cn1c(=O)c2c(nc3n2CCCN3C2CCCCCCC2)n(C)c1=O | ≥ 25 | inactive | inactive | Non-toxic | 33 | 570 | inactive | inactive | Non-toxic | inactive | 52 | 17 | Active | inactive | 1530 | inactive | > 44 | > 10 | > 10 | Non-toxic | inhibition [22]: 32%; Ratio Ki (CHO): 3; Activity (Mus musculus [24]): Non-toxic; Ki (Adenosine receptor A2b [23]): > 10 µM
